Assay results reported in ChEMBL document CHEMBL4610021, “Synthesis and immunostimulatory activity of sugar-conjugated TLR7 ligands” (Bioorg Med Chem Lett, 2020).

Key:
Type in all cases: cell-based
Toll-like receptor 7 [1] = target: T1, Toll-like receptor 7 (Mus musculus, UniProt P58681); test: Agonist activity at TLR7 in mouse BMDC cells assessed as immunostimulatory activity by measuring increase in IL6 secretion incubated for 18 hrs by ELISA
T1 sequence (P58681 whole entry): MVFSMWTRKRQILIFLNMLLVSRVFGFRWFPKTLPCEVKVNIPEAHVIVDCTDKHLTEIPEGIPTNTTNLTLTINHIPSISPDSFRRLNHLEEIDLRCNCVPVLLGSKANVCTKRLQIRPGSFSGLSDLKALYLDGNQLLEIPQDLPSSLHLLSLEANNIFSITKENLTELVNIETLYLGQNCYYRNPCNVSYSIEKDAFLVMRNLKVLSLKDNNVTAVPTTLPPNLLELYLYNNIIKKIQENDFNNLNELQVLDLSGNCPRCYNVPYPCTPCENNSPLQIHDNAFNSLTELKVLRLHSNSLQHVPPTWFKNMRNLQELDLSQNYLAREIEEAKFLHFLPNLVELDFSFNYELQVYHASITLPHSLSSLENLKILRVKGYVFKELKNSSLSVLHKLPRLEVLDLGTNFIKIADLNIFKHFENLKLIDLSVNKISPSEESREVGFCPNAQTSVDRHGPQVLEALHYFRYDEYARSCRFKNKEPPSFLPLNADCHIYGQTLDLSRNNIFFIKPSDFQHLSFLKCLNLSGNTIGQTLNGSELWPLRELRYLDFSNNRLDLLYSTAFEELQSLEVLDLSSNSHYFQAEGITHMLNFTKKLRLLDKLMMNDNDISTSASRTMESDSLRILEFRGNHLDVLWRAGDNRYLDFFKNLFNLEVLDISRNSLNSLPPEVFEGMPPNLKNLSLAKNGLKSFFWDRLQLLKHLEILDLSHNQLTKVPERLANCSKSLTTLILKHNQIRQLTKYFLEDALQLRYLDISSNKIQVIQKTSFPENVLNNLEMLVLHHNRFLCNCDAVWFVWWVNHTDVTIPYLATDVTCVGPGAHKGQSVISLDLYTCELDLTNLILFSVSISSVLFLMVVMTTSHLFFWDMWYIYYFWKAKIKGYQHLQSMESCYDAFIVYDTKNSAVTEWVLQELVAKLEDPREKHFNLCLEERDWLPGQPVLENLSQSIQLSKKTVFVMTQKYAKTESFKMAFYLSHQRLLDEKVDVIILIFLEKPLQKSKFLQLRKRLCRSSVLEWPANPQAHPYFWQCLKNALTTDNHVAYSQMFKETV
How it was run: (§1)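 Primary murine bone marrow-derived dendritic cells plated at 1×10^5 cells/well and exposed to serially diluted compound; 0.25% DMSO vehicle. IL-6 in supernatant measured by ELISA. EC50 calculated by curve fitting; Emax expressed as % relative to the unconjugated reference ligand. Means ± SD of triplicate, representative of three independent experiments.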

Toll-like receptor 7 [2] = target: T1, Toll-like receptor 7; test: Agonist activity at TLR7 in mouse RAW264.7 cells assessed as immunostimulatory activity by measuring increase in TNFalpha secretion incubated for 18 hrs by ELISA
How it was run: (§2)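 Murine RAW264.7 macrophages plated at 1×10^4 cells/well, incubated 18 h with serially diluted compound; 0.25% DMSO vehicle. TNF-α in culture supernatant measured by ELISA. EC50 calculated by curve fitting; Emax as % of unconjugated reference ligand. Means ± SD of triplicate, representative of three independent experiments.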

[3] = target: T2, Toll-like receptor 7 (Mus musculus) (UniProt P58681); test: Agonist activity at TLR7 in mouse BMDC cells assessed as immunostimulatory activity by measuring increase in IL6 secretion incubated for 18 hrs by ELISA relative to 1V209; how it was run: as §1
T2 sequence (whole entry): T1 sequence (P58681 whole entry)

[4] = target: T2, Toll-like receptor 7 (Mus musculus); test: Agonist activity at TLR7 in mouse RAW264.7 cells assessed as immunostimulatory activity by measuring increase in TNFalpha secretion incubated for 18 hrs by ELISA relative to 1V209; how it was run: as §2
[5] = target: T3, Toll-like receptor 7 (Homo sapiens) (UniProt Q9NYK1); test: Agonist activity at TLR7 in human PBMC cells assessed as immunostimulatory activity by measuring fold increase in TNFalpha secretion at 10 uM incubated for 18 hrs by ELISA relative to 1V209
T3 sequence (whole entry): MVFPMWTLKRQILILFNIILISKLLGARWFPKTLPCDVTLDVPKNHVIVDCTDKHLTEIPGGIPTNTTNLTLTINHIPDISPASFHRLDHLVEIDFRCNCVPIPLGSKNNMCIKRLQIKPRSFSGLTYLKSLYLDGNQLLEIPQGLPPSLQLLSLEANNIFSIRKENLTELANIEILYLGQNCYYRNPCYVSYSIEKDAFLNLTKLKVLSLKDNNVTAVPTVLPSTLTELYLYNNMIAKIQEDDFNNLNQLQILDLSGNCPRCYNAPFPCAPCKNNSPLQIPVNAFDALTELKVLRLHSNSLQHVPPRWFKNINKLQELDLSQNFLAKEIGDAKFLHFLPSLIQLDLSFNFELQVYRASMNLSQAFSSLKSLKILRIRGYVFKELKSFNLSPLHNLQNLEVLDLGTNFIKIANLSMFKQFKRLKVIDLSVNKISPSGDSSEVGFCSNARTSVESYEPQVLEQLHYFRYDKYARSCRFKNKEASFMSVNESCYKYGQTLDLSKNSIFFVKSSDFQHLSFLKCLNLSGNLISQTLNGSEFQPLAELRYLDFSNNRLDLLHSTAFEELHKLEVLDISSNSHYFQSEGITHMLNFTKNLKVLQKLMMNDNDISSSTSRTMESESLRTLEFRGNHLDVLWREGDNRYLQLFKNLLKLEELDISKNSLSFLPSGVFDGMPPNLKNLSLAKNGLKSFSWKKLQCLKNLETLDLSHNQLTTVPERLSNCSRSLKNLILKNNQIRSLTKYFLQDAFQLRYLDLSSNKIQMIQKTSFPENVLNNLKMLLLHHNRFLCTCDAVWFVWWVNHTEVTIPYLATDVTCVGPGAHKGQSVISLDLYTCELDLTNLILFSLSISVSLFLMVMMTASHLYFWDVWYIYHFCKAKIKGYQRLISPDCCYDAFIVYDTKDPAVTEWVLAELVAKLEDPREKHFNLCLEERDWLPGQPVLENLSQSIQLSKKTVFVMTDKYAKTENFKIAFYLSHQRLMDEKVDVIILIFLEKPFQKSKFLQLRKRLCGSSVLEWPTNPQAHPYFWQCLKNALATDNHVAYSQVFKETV
How it was run: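 Human PBMC plated at 2×10^5 cells/well, exposed 18 h to 10 μM compound; 0.25% DMSO vehicle control. Cytokine in culture supernatant quantified by ELISA. Means ± SD of triplicate, representative of three independent experiments; one-way ANOVA with Dunnett's multiple comparisons test.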

Toll-like receptor 7 [6] = target: T1, Toll-like receptor 7; test: Agonist activity at TLR7 in mouse RAW264.7 cells assessed as immunostimulatory activity by measuring increase in TNFalpha secretion incubated for 6 hrs in absence of actin polymerization inhibitor cytochalasin D by ELISA
How it was run: (§3)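 RAW264.7 cells seeded at 1.5×10^4 cells/well, pre-incubated with or without 1 μM cytochalasin D, then exposed 6 h to serially diluted compound. TNF-α and IL-6 in supernatants determined by ELISA. Means ± SD of triplicate, representative of three independent experiments.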

Toll-like receptor 7 [7] = target: T1, Toll-like receptor 7; test: Agonist activity at TLR7 in mouse RAW264.7 cells assessed as immunostimulatory activity by measuring increase in TNFalpha secretion preincubated with actin polymerization inhibitor cytochalasin D followed by incubation with compound for 6 hrs by ELISA; how it was run: as §3

Row | Compound | EC50 (Toll-like receptor 7 [1]) [nM] | EC50 (Toll-like receptor 7 [2]) [nM] | Emax [3] [%] | Emax [4] [%] | fold change (FC) [5] | EC50 (Toll-like receptor 7 [6]) [nM] | EC50 (Toll-like receptor 7 [7]) [nM]
1 | COCCOc1nc(N)c2nc(O)n(Cc3ccc(C(=O)NC[C@H]4O[C@@H]5O[C@H]6[C@H](O)[C@@H](O)[C@@H](O[C@H]7[C@H](O)[C@@H](O)[C@@H](O[C@H]8[C@H](O)[C@@H](O)[C@@H](O[C@H]9[C@H](O)[C@@H](O)[C@@H](O[C@H]%10[C@H](O)[C@@H](O)[C@@H](O[C@H]4[C@H](O)[C@H]5O)O[C@@H]%10CO)O[C@@H]9CO)O[C@@H]8CO)O[C@@H]7CO)O[C@@H]6CO)cc3)c2n1 | 71 | 128 | 127 | 126 | – | – | –
2 | COCCOc1nc(N)c2nc(O)n(Cc3ccc(C(=O)N[C@H]4C(O)O[C@H](CO)[C@@H](O)[C@@H]4O)cc3)c2n1 (stereo partly specified) | 239 | 234 | 139 | 103 | 2 | – | –
3 | COCCOc1nc(N)c2nc(O)n(Cc3ccc(C(=O)NC[C@H]4O[C@@H]5O[C@H]6[C@H](O)[C@@H](O)[C@@H](O[C@H]7[C@H](O)[C@@H](O)[C@@H](O[C@H]8[C@H](O)[C@@H](O)[C@@H](O[C@H]9[C@H](O)[C@@H](O)[C@@H](O[C@H]%10[C@H](O)[C@@H](O)[C@@H](O[C@H]%11[C@H](O)[C@@H](O)[C@@H](O[C@H]%12[C@H](O)[C@@H](O)[C@@H](O[C@H]4[C@H](O)[C@H]5O)O[C@@H]%12CO)O[C@@H]%11CO)O[C@@H]%10CO)O[C@@H]9CO)O[C@@H]8CO)O[C@@H]7CO)O[C@@H]6CO)cc3)c2n1 | 108 | 132 | 130 | 97 | – | – | –
4 | COCCOc1nc(N)c2[nH]c(=O)n(Cc3ccc(C(=O)O)cc3)c2n1 | 434 | 252 | 100 | 100 | – | 2150 | 2110
5 | COCCOc1nc(N)c2nc(O)n(Cc3ccc(C(=O)NC4O[C@H](CO)[C@@H](O)[C@H](O)[C@@H]4O)cc3)c2n1 (stereo partly specified) | 303 | 252 | 116 | 121 | – | – | –
6 | COCCOc1nc(N)c2nc(O)n(Cc3ccc(C(=O)NC4O[C@H](CO)[C@H](O)[C@H](O)[C@H]4O)cc3)c2n1 (stereo partly specified) | 258 | 316 | 118 | 115 | – | – | –
7 | COCCOc1nc(N)c2nc(O)n(Cc3ccc(C(=O)N[C@H]4C(O)O[C@H](CO)[C@H](O)[C@@H]4O)cc3)c2n1 (stereo partly specified) | 210 | 153 | 139 | 83 | – | – | –
8 | COCCOc1nc(N)c2nc(O)n(Cc3ccc(C(=O)NC4O[C@H](CO)[C@@H](O[C@@H]5O[C@H](CO)[C@H](O)[C@H](O)[C@H]5O)[C@H](O)[C@H]4O)cc3)c2n1 (stereo partly specified) | 110 | 80 | 142 | 177 | – | – | –
9 | COCCOc1nc(N)c2nc(O)n(Cc3ccc(C(=O)N[C@H]4[C@H](O)[C@H]5O[C@H]6[C@H](O)[C@@H](O)[C@@H](O[C@H]7[C@H](O)[C@@H](O)[C@@H](O[C@H]8[C@H](O)[C@@H](O)[C@@H](O[C@H]9[C@H](O)[C@@H](O)[C@@H](O[C@H]%10[C@H](O)[C@@H](O)[C@@H](O[C@H]%11[C@H](O)[C@@H](O)[C@@H](O[C@H]%12[C@H](O)[C@@H](O)[C@@H](O[C@@H]4[C@@H](CO)O5)O[C@@H]%12CO)O[C@@H]%11CO)O[C@@H]%10CO)O[C@@H]9CO)O[C@@H]8CO)O[C@@H]7CO)O[C@@H]6CO)cc3)c2n1 | 56 | 107 | 109 | 113 | – | – | –
10 | COCCOc1nc(N)c2nc(O)n(Cc3ccc(C(=O)NC4O[C@H](CO)[C@@H](O)[C@H](O)[C@H]4O)cc3)c2n1 (stereo partly specified) | 198 | 230 | 118 | 87 | – | 490 | 909
11 | COCCOc1nc(N)c2nc(O)n(Cc3ccc(C(=O)NC4O[C@H](CO)[C@@H](O[C@H]5O[C@H](CO)[C@@H](O)[C@H](O)[C@H]5O)[C@H](O)[C@H]4O)cc3)c2n1 (stereo partly specified) | 99 | 136 | 159 | 157 | 2 | 277 | 585
12 | COCCOc1nc(N)c2nc(O)n(Cc3ccc(C(=O)NC[C@H]4O[C@@H]5O[C@H]6[C@H](O)[C@@H](O)[C@@H](O[C@H]7[C@H](O)[C@@H](O)[C@@H](O[C@H]8[C@H](O)[C@@H](O)[C@@H](O[C@H]9[C@H](O)[C@@H](O)[C@@H](O[C@H]%10[C@H](O)[C@@H](O)[C@@H](O[C@H]%11[C@H](O)[C@@H](O)[C@@H](O[C@H]4[C@H](O)[C@H]5O)O[C@@H]%11CO)O[C@@H]%10CO)O[C@@H]9CO)O[C@@H]8CO)O[C@@H]7CO)O[C@@H]6CO)cc3)c2n1 | 153 | 287 | 127 | 135 | – | – | –
